An excerpt weighted towards active compounds, which were near 2.2% of everything screened.
UBC9 SUMO inh = inhibitors of in vitro SUMOylation cascade, primary screen, biochemical, HTRF, uHTS. inhibition, % at 35 µM. HTRF SUMOylation assay, SAE1/SAE2 + UBC9. hit rate 0.36% among 290,000. SUMO-conjugating enzyme UBC9 (Homo sapiens), P63279; in the data active = inhibition above about 50%, passing the limit was not always enough; inconclusive = no clear call, values can overlap the other calls
Target sequence (P63279 whole entry, looked up): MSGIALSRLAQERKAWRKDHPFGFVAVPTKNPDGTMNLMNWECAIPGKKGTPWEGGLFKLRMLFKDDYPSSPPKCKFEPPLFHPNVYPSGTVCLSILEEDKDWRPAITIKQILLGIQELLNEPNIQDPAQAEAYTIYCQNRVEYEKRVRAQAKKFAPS
GSTO1 counter = inhibitors of recombinant GSTO1, primary screen, counter-screen for RBBP9 inhibitor project, biochemical, fluorescence polarization | activity-based probe fluorescence polarization | inhibition, % at 5.96 µM | hit rate 1.1% among 300,000;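 active = inhibition above the campaign mean inhibition plus 3 SD, cut at about 35% in these data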;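 also: 0% = GSTO1-1 with DMSO and 100% = wells lacking GSTO1-1 enzyme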
Target sequence (P78417 whole entry, looked up): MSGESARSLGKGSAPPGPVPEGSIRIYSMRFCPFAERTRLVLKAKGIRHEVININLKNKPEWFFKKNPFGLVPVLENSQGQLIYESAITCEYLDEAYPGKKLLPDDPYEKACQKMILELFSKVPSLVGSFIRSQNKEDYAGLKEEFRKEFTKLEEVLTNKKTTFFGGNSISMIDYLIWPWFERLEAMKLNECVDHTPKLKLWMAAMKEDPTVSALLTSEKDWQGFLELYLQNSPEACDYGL
UBC13 inh = UBC13 polyubiquitin chain formation inhibitors, primary screen, biochemical, TR-FRET, uHTS. inhibition, % at 20 µM. hit rate 0.47% among 330,000; in the data active = inhibition above about 45%, passing the limit was not always enough; inconclusive = no clear call, values can overlap the other calls
Target sequence (P61088 whole entry, looked up): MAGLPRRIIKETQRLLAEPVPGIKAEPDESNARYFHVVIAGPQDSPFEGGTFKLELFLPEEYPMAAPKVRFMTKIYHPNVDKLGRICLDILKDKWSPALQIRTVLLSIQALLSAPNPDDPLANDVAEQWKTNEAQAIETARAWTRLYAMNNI
Apaf1 inhib = inhibitors of human Apaf-1 apoptosome, primary screen, biochemical, DEVD-Rh110 fluorescence, uHTS | inhibition, % at 20 µM | Apoptotic protease-activating factor 1 (Homo sapiens), O14727 | reconstituted apoptosome caspase-3 activity | hit rate 0.71% among 330,000; active = inhibition of at least 40% at 20 µM;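 also: plate controls were DMSO wells for no effect and DEVD-CHO caspase inhibitor wells for full effect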
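Material: biochemical Apaf-1 apoptosome reconstitution. Medium: Hepes buffer, pH 7.5. Also added: cytochrome c activation, bis-DEVD rhodamine 110 substrate. Timing: 30 min compound preincubation, 50 min activation, room temperature. Measured by: rhodamine 110 fluorescence at Ex 480/Em 540 nm.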
Rin1 Abl inh = inhibitors of Rin1-Abl protein binding, primary screen, biochemical, TR-FRET | inhibition, % at 7.35 µM | hit rate 0.4% among 360,000 | AID 588664, 2011; in the data active = inhibition above about 5%, passing the limit was not always enough
PAD4 inh = human PAD4 inhibitors, primary screen, biochemical, fluorescence polarization, 1536-well format | recombinant PAD4, RCA probe fluorescence polarization | inhibition, % at 6.36 µM | hit rate 0.41% among 330,000;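 active = percent inhibition above a cutoff equal to the mean of all tested compounds plus 3 SD, cut at about 15% in these data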;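 also: 0% = PAD4 with RCA probe and DMSO and 100% = probe without PAD4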
GSTO1 confirm = GSTO1 inhibitor hit confirmation, counter-screen for RBBP9 inhibitor project, biochemical, fluorescence polarization, triplicate. shares compounds with GSTO1 counter. recombinant GSTO1, probe fluorescence polarization. inhibition, % at 5.96 µM. hit rate 54% among 2,400. AID 2176, 2009;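 active = inhibition above the primary screen's cutoff, its mean inhibition plus 3 SD, cut at about 35% in these data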;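 also: loss of polarization as inhibitors block binding of rhodamine sulfonate ester activity probe; 0% = GSTO1 with DMSO and 100% = wells lacking GSTO1 enzyme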
PAD4 confirm = human PAD4 inhibitors, confirmation, biochemical, fluorescence polarization. shares compounds with PAD4 inh. hit rate 28% among 1,200. inhibition, % at 6.36 µM. AID 488796, 2010. recombinant PAD4, RCA probe fluorescence polarization;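 active = mean inhibition across replicates above the hit cutoff set by the earlier primary screen, cut at about 15% in these data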;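 also: inhibitors block active-site labeling by the probe so polarization falls; 0% = PAD4 with probe and DMSO and 100% = probe without PAD4 enzyme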
Apaf-1 inh conf = Apaf-1 inhibitors, single-dose retest, confirmation, biochemical, fluorescence, DEVD-Rh110, 20 µM | hit rate 25% among 1,800 | shares compounds with Apaf1 inhib | reconstituted apoptosome, caspase-3 DEVD-Rh110 fluorescence | inhibition, % at 20 µM;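 active = mean inhibition of at least 40% at 20 µM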;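 also: plate controls were DMSO wells for no effect and DEVD-CHO caspase inhibitor control wells for full effect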
Rh110 interf inh = Rh110 fluorescence interference by putative Apaf-1 inhibitors, confirmation, artefact control for Apaf-1 inhibitor project, biochemical, 20 µM; activation (fluorescence interference), % at 20 µM; 1,800 tested, under 10 active; AID 504615, 2011; quenched caspase reaction; shares compounds with Apaf1 inhib;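 active = signal rise of 40% or more at 20 µM, treated as a fluorescence artifact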
Fluor interf inh = fluorescence interference of Apaf-1 inhibitor hits, dose response, artefact control for Apaf-1 inhibitor project. shares compounds with Apaf1 inhib. fluorescence interference counterscreen, Apaf-1 assay format. IC50, µM. 460 tested, under 10 active. AID 588538, 2011
Rin1 Abl conf = Rin1-Abl binding inhibitor retest, confirmation, biochemical, TR-FRET | shares compounds with Rin1 Abl inh | purified proteins | inhibition, % at 7.35 µM | hit rate 49% among 1,300 | AID 602124, 2011; in the data active = inhibition above about 6.5%
GFP quencher = GFP fluorescence inhibitors and quenchers, artefact control for Rin1-Abl interaction inhibitor project, biochemical | shares compounds with Rin1 Abl inh | inhibition, % at 6.75 µM | AID 602125, 2011 | inhibitors/quenchers counterscreen | hit rate 8.5% among 1,300; in the data active = inhibition above about 6.5%;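 also: ABL1-eGFP fusion protein alone without its partner RIN1-SBP; 0% = protein with vehicle and 100% = wells lacking protein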
GFP quench dose = GFP fluorescence inhibitors and quenchers, dose response, artefact control for Rin1-Abl interaction inhibitor project, biochemical | 230 tested, under 10 active | IC50, µM | GFP fluorescence interference/quenching counterscreen | shares compounds with Rin1 Abl inh;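 also: ABL1-eGFP fusion protein alone without its RIN1 binding partner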
* = called active by the depositor; u = inconclusive; x = no result given. Unless noted, no rule for the calls is given here.

SMILES | UBC9 SUMO inh | GSTO1 counter | UBC13 inh | Apaf1 inhib | Rin1 Abl inh | PAD4 inh | PAD4 confirm | others
COCCCn1c(N)c(C(=O)NCCC(C)C)c2nc3ccccc3nc21 | 102 | 39* | 23 | 91* | 22* | -10 | x | GSTO1 confirm=64*;Apaf-1 inh conf=52*;Rh110 interf inh=6;Fluor interf inh=>100;Rin1 Abl conf=2;GFP quencher=-1
O=C(NC1CCCCC1)Oc1cc2oc(=O)sc2cc1Cl | -3 | 55* | -13 | 10 | 6.3* | 2 | x | GSTO1 confirm=13;Rin1 Abl conf=-1;GFP quencher=-2
CCN1/C(=C\C=C\C2=[N+](CC)c3ccccc3C2(C)C)C(C)(C)c2ccccc21 | 18 | -352 | -257 | 56* | -24 | 145* | 101*
COc1cc(C(c2c(C)[nH]n(-c3ccccc3)c2=O)c2c(C)[nH]n(-c3ccccc3)c2=O)cc(OC)c1OC | x | 79* | -56 | 92* | 9.7* | 69* | 4 | Apaf-1 inh conf=62*;Rh110 interf inh=-3;Fluor interf inh=>100
CN(C)c1ccc(/C=C/C=C/c2sc3ccccc3[n+]2C)cc1 | -57 | -8 | -103 | 0 | -19 | -7 | x
COc1ccccc1/C=N/N=C(/N)N[N+](=O)[O-] | 2 | 1 | -5 | -21 | -5 | 16* | 5
CC[C@H]1CN(C)CCc2c([nH]c3ccccc23)C(=O)C[C@@H]1/C(=C\OC)C(=O)OC | x | 0 | 2 | -6 | -3 | 2 | x
CCCCn1c(NS(=O)(=O)c2ccc(C)cc2)c(C(=O)OCC)c2nc3ccccc3nc21 | 99* | 82* | -9 | 90* | 2 | 66* | -3 | Apaf-1 inh conf=27;Rh110 interf inh=7
C[CH2][Hg][S]c1ccccc1C(=O)O | x | 19 | -19 | 21 | -4 | 38* | 50*
C=CCn1c(O)c(C(C)=Nc2ccc(N(CC)CC)cc2)c(=O)[nH]c1=O | 10 | 14 | 0 | 27 | -2 | 19* | -7
CN1CCN(Cc2cc3c(cc2[N+](=O)[O-])OCO3)CC1 | -9 | 11 | 1 | -16 | 0 | -3 | x
COC(/C(C)=C/C=C/C(C)=C/c1coc(C)n1)C(C)C1CC(O)C2(C)OC2C=CC(C)C2CC(CC(=O)O2)CC2OC2C(=O)O1 (configuration not stated) | x | x | x | x | 4 | x | x
CN(C)[C@@H]1C(=O)C(C(N)=O)=C(O)[C@@]2(O)C(=O)C3=C(O)c4c(O)cccc4[C@@](C)(O)[C@H]3[C@H](O)[C@@H]12 | 47 | 61* | -16 | 3 | 16* | -4 | x | GSTO1 confirm=69*;Rin1 Abl conf=2;GFP quencher=7
C=CCN1CCc2cccc3c2[C@H]1Cc1ccc(O)c(O)c1-3 | 22 | 87* | -6 | 20 | 8.5* | -6 | x | GSTO1 confirm=17;Rin1 Abl conf=7.1*;GFP quencher=11*
COc1ccc(CCNCC2CCCO2)cc1 (configuration not stated) | 8 | 3 | 0 | 2 | 4 | -4 | x
Cc1cc(-c2cc(C)c(N)c(C)c2)cc(C)c1N | x | x | x | x | 2 | x | x
S=P(N1CCCCCC1)(N1CC1)N1CC1 | x | x | x | x | 6 | x | x
COc1cc2c(ccc3cc(OC)c(OC)c(O)c32)cc1O | x | 55* | -60 | -21 | 21* | -2 | x | GSTO1 confirm=45*;Rin1 Abl conf=17*;GFP quencher=6;GFP quench dose=>68
C[n+]1c(-c2ccccc2)sc2ccccc21 | 7 | 3 | -5 | -5 | 0 | 15* | 6
COC(=O)C1=C(c2ccc(-c3ccccc3)c(F)c2)C[C@@H]2CC[C@H]1N2C(=O)NCCc1ccccc1 | x | x | -11 | 29 | 3 | -3 | x
O=C(O)c1cccc2c1NC(C(=O)O)C1CC(Sc3ccccc3[N+](=O)[O-])C(Cl)C21 (configuration not stated) | u | 39* | x | x | 11* | 4 | x | GSTO1 confirm=-21;Rin1 Abl conf=5;GFP quencher=20*
CCOc1cccc(OCC)c2c(C)[n+](CC3CCCO3)c(C)c1-2 (configuration not stated) | 35 | 29 | -6 | 9 | 3 | 15* | -6
CC(=O)c1ccc2c(c1)C1C(Cl)C(Sc3ccccc3[N+](=O)[O-])CC1C(C(=O)O)N2 (configuration not stated) | 63 | 5 | x | x | 4 | -3 | x
Cc1cccc(NC(=O)COC(=O)c2cc(C)n(C3CC3)c2C)c1 | x | x | -9 | 20 | 2 | -3 | x
CCOC(=O)c1nc2ccccc2c(=O)n1-c1ccc(C)cc1 | 5 | 8 | 3 | -1 | -2 | 4 | x
SMILES | UBC9 SUMO inh | GSTO1 counter | UBC13 inh | Apaf1 inhib | Rin1 Abl inh | PAD4 inh | PAD4 confirm | others
Cc1c(C(=O)c2cccc3ccccc23)c2cccc3c2n1[C@H](CN1CCOCC1)CO3 | x | -9 | 9 | 10 | -1 | -3 | x
Cc1ccc(-n2c(C)nc3cc(Cl)ccc3c2=O)nc1 | 15 | 0 | 3 | 5 | 0 | 2 | x
CCCCCn1c(=O)c(C(=O)NCCc2ccccc2)c(O)c2ccccc21 | -14 | 3 | 3 | 10 | -1 | -2 | x
COc1cc(C(O)CN)ccc1O (configuration not stated) | x | 0 | 7 | -6 | 3 | -1 | x
c1ccc2c(N3CCNCC3)nsc2c1 | 4 | 10 | -8 | -13 | -5 | 3 | x
O=C(NCC1=C(c2cccc3ccccc23)C[C@@H]2CC[C@H]1N2Cc1ccco1)c1ccncc1 | x | x | x | x | -4 | x | x

Bioassay records: PubChem BioAssay, several laboratories
